Laboratory results reported in the RNAGym collection of RNA variant scans (doi:10.1126/science.aae0568).
This sample holds only a part of the variants without activity.

B1: tRNA (parent)
chain: GUUCCGUUGGCGUAAUGGUAACGCGUCUCCCUCCUAAGGAGAAGACUGCGGGUUCGAGUCCCGUACGGAACG

Variants of: B1
Experiment: yeast fitness relative to wild type (ratio to wild type); higher = fitter; tRNA-Arg(CCU), competitive growth, 37 C, YPD
How it was run: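 Amplicons of the tRNA-Arg(CCU) gene were sequenced, 100-nucleotide paired-end, from the start population and from each end population of a pooled yeast competition. The competition, in six parallel replicates, lasted 24 hours in YPD at 37°C. Fitness relative to wild type was calculated from changes in genotype frequencies. Genotypes had to have ≥ 100 starting reads, and estimates < 0.5 were set to 0.5.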

Going from U53G G58C to A21U A36G A40C A69U, the yeast fitness falls from 0.716 to no more than 0.5.

First: A14C C27G A40U A70U
Second: U7A A37U C62A
The yeast fitness of the first is lower: no more than 0.5 for the first, 0.571 for the second.

Compared with C33G G39C C55U, A37C C49G is higher in yeast fitness: 0.515 for the first, 0.729 for the second.

Going from U19C C31A A37G G50U C62G to A21G C61U, the yeast fitness rises from no more than 0.5 to 1.

Compared with G25A A36G A45C, A15G G23C A45G G52A is lower in yeast fitness: 0.929 for the first, 0.65 for the second.

C27U U59A A65U and U13G U19A C27U C29U cannot be ordered by yeast fitness: no more than 0.5 for the first, no more than 0.5 for the second.

First: C5A C24U C29U C33U C34G A42U G58A
Second: U32C C55U A57C G67A
The yeast fitness of the first is lower: no more than 0.5 for the first, 0.638 for the second.

Going from A14G C27U C33U U35C to C49G G52A, the yeast fitness rises from no more than 0.5 to 0.898.

First: U3A U16C A20C G67A
Second: U3A C22A C33A A36U U53A U54A
The yeast fitness of the first is higher: 0.541 for the first, no more than 0.5 for the second.

Going from U54G C66U to G18A A37U, the yeast fitness falls from 0.653 to 0.6.

Compared with G6A A37U G56A A65C, U7C U47C is higher in yeast fitness: 0.56 for the first, 0.895 for the second.

First: C5G C61G A69C
Second: A37C G56A
The yeast fitness of the first is lower: 0.574 for the first, 0.829 for the second.

Going from C31G A37C G50A A65C to U26A C34G A57U C62U, the yeast fitness rises from no more than 0.5 to 0.582.

C5U A15U C55A and C33G G51A C55A cannot be ordered by yeast fitness: no more than 0.5 for the first, no more than 0.5 for the second.

Compared with A21U G23A U64C G67A, C22U C33U A42U A69C is higher in yeast fitness: 0.568 for the first, 0.629 for the second.

Going from C34G G38C G68C to G9A A40C G48C A57G, the yeast fitness falls from 0.582 to no more than 0.5.

Compared with U8C G25C C29G, U2C C46U C66U is higher in yeast fitness: no more than 0.5 for the first, 0.779 for the second.

First: U7C G56A A65C
Second: G9C G18C C49G A65U
The yeast fitness of the first is higher: 0.598 for the first, 0.553 for the second.

Compared with U7A U8G A14G A36U A43U, U19A A45U U54G is higher in yeast fitness: no more than 0.5 for the first, 0.631 for the second.

Going from C27G A42U A43U to G10C C29U C31U A45C, the yeast fitness rises from 0.594 to 0.623.

Going from C4U G6A A14C A65C to C5G U19C G67C, the yeast fitness rises from no more than 0.5 to 0.682.

Going from A20C A21G U64G to G17A A40U A42C C49A C66A, the yeast fitness falls from 0.558 to no more than 0.5.

U16G C61G A65U and C11U U26A C33U U53C cannot be ordered by yeast fitness: no more than 0.5 for the first, no more than 0.5 for the second.

Going from C29U C49A G68C to C4A A14C C27A, the yeast fitness falls from 0.584 to no more than 0.5.

A20U C22A C61A C62G and G10A G44A U54C C61U G67A cannot be ordered by yeast fitness: no more than 0.5 for the first, no more than 0.5 for the second.

Going from G6A U59C C62U to A36G G52A, the yeast fitness rises from 0.543 to 0.744.

Compared with A21C U26C, C4U C55U U59G is lower in yeast fitness: 0.785 for the first, 0.587 for the second.

Going from U2C U35G A40C C62G C66G to A14G C34G A43C, the yeast fitness rises from no more than 0.5 to 0.591.

Compared with U16C G52A, C30A G63U U64A is lower in yeast fitness: 0.713 for the first, no more than 0.5 for the second.

C24U C29U A42G U59A C61U and U19C C22U G50A U64C cannot be ordered by yeast fitness: no more than 0.5 for the first, no more than 0.5 for the second.

First: C5A U32C C60U C61G
Second: G9A G18A C27U A42U
The yeast fitness of the first is lower: no more than 0.5 for the first, 0.652 for the second.

Compared with C11G C55U, A37U A69C is higher in yeast fitness: no more than 0.5 for the first, 0.796 for the second.

C5A C11U C34A A40U A42U G68A and G10C A45U C60G C66G cannot be ordered by yeast fitness: no more than 0.5 for the first, no more than 0.5 for the second.

First: A20G U26C A37C G68A
Second: A40C C46A
The yeast fitness of the first is lower: no more than 0.5 for the first, 0.994 for the second.

Compared with G6A A15C G23U, U7G C24G is higher in yeast fitness: no more than 0.5 for the first, 0.619 for the second.

First: C22G A43C U53C C55G
Second: U26C A40U
The yeast fitness of the first is lower: no more than 0.5 for the first, 0.846 for the second.

Compared with G17C C24A U32C U47A G67C, G23C G52C is higher in yeast fitness: no more than 0.5 for the first, 0.523 for the second.

First: A15G A45C A69U
Second: U7G U26A G63A
The yeast fitness of the first is higher: 0.779 for the first, no more than 0.5 for the second.

First: C24G G38C A65U
Second: A15C A42C G48A G50C
The yeast fitness of the first is lower: 0.509 for the first, 0.587 for the second.

First: C22U C27U A37G
Second: C46G C62U
The yeast fitness of the first is lower: 0.643 for the first, 0.982 for the second.

C5G C34U A70U and C4A U19G U35C cannot be ordered by yeast fitness: no more than 0.5 for the first, no more than 0.5 for the second.

Work on C31U A40U C66A yielded a yeast fitness of no more than 0.5.
